# Measured values pooled from the literature.
# Protocols differ between the studies behind these lines.
# Medium: plasma
Structure (SMILES),species,route,dose,notes,AUC(0-t)
CC(C)n1c(C2CCNCC2)nc2c([N+](=O)[O-])c(Br)c(Br)cc21,human,oral,25 mg,patients,152 ng·h/mL
CC(=O)N(C)[C@H]1CCN(C(=O)c2cnc3c(c2)C[C@](C)(c2ccc(F)cc2)N3)C1,male human,oral,30 mg,"multiple doses, once daily",3.42 µM·h
COc1ccc2c(c1)CN(C(=O)CCN1CCC(Cc3ccccc3)CC1)CC[S@@+]2[O-],male human,intravenous,0.4 mg/kg,healthy volunteers,2410 ng·h/mL
C[C@@H](Oc1ccc(S(C)(=O)=O)cc1C(=O)N1C[C@@H]2C[C@]2(c2cc(C(F)(F)F)on2)C1)C(F)(F)F,human,oral,10 mg,"single dose, fed",1.81 µM·h
Cc1cc(-c2nccc3c2ccn3CC(=O)Nc2ccc(-c3cnccn3)cn2)ccn1,human,oral,7 mg,single dose,0.498 µM·h
OC[C@H]1O[C@@H](c2cc(Cc3ccc(C4CC4)cc3)c(Cl)c3c2CCO3)[C@H](O)[C@@H](O)[C@@H]1O,human,oral,0.3 mg,"single dose, fed",24.6 ng·h/mL
COc1ccc(-c2c(Nc3ccccn3)[nH]c3c(C4=CCCCC4)c(-c4ccccc4)nn3c2=O)cc1,human,oral,100 mg once daily,"multiple doses, steady state, patients",66300 ng·h/mL
CC(=O)O[C@H]1C(=O)[C@@]2(C)[C@H]([C@H](OC(=O)c3ccccc3)[C@]3(O)C[C@H](OC(=O)[C@H](O)[C@@H](NC(=O)c4ccccc4)c4ccccc4)C(C)=C1C3(C)C)[C@]1(OC(C)=O)CO[C@@H]1C[C@@H]2O,human,intravenous,80 mg/m²,,3.25 µM·h
